Data taken from ChEMBL document CHEMBL1914341, “Anti-tumoral activities of dioncoquinones B and C and related naphthoquinones gained from total synthesis or isolation from plants” (Eur J Med Chem, 2011).

Columns and labels:
[1] = Cytotoxicity against human INA-6 cells assessed as viable fractions using annexin V-FITC/propidium iodide staining by flow cytometry; type: functional, cell-based
In short: (§1)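 Human multiple myeloma INA-6 cells or mononuclear cells from peripheral blood of healthy donors exposed to a range of compound concentrations. Viable fraction taken as annexin V/PI double-negative cells; EC50 derived.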

[2] = system: PBMC; test: Cytotoxicity against human PBMC cells assessed as viable fractions using annexin V-FITC/propidium iodide staining by flow cytometry; type: cell-based; in short: as §1

Row | Structure (SMILES) | EC50 [1] | EC50 [2]
1 | COC1=C(C)C(=O)c2cc(OC)c(O)c(O)c2C1=O [DIONCOQUINONE D] | 80 µM | –
2 | COc1cc2c(c(OC)c1OC)C(=O)C(O)=C(C)C2=O | > 100 µM | –
3 | CC1=C(O)C(=O)c2c(cc(O)c(O)c2O)C1=O | 7 µM | 70 µM
4 | CC1=C(O)C(=O)c2c(ccc(O)c2O)C1=O [DIONCOQUINONE B] | 11 µM | –
5 | COc1ccc2c(c1OC)C(=O)C=C(C)C2=O | 15 µM | 13 µM
6 | COC1=C(C)C(=O)c2ccc(O)c(O)c2C1=O | > 100 µM | –
7 | CC1=C(O)C(=O)c2cc(O)ccc2C1=O | > 100 µM | –
8 | CC1=C(O)C(=O)c2c(O)cccc2C1=O [DROSERONE] | > 100 µM | –
9 | COc1cccc2c1C(=O)C=C(C)C2=O | 4 µM | 16 µM
10 | CC1=C(O)C(=O)c2cc(O)c(O)cc2C1=O | 52 µM | –
11 | COc1c(O)cc2c(c1O)C(=O)C(O)=C(C)C2=O [DIONCOQUINONE E] | 100 µM | –
12 | CC1=CC(=O)c2cc(O)ccc2C1=O | 13 µM | 17 µM
13 | COc1ccc2c(c1O)C(=O)C(O)=C(C)C2=O | > 100 µM | –
14 | COc1ccc2c(c1OC)C(=O)C(O)=C(C)C2=O | > 100 µM | –
15 | CC1=C(O)C(=O)c2c(ccc(O[C@@H]3O[C@H](CO)[C@@H](O)[C@H](O)[C@H]3O)c2O)C1=O [DIONCOQUINONE A] | 29 µM | –
16 | COc1cc2c(c(OC)c1OC)C(=O)C=C(C)C2=O | 8 µM | 7.5 µM
17 | COc1ccc2c(c1)C(=O)C(O)=C(C)C2=O | > 100 µM | 50 µM
18 | CC1=CC(=O)c2c(ccc(O)c2O)C1=O | 75 µM | 100 µM
19 | COc1cc2c(cc1OC)C(=O)C(O)=C(C)C2=O | > 100 µM | –
20 | CC1=C(O)C(=O)c2c(O)ccc(O)c2C1=O | > 100 µM | –
21 | COc1cc2c(c(O)c1O)C(=O)C(O)=C(C)C2=O [DIONCOQUINONE C] | 14 µM | –
22 | COc1cc2c(cc1OC)C(=O)C(C)=CC2=O | 6 µM | 6.5 µM
23 | N[C@@H](Cc1ccc(N(CCCl)CCCl)cc1)C(=O)O [MELPHALAN] | 2 µM | 3 µM
24 | CC1=CC(=O)c2c(O)cccc2C1=O [PLUMBAGIN] | 0.8 µM | 0.8 µM
